The array DNA melting data of Ke et al. (doi:10.1101/2024.01.08.574731)

Experiments:
[1] = melting temperature; fluorescence melt of hairpins on a sequencing array, two-state fit, raised by 9.35 °C to match UV melts; conditions: sodium 0.088 M
Outline: (§1)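 Melting temperature and folding enthalpy were derived from bootstrapped two-state fits. The fitted temperatures were raised by 9.35 °C to agree with UV melts, and four replicates were combined by inverse variance. The underlying data were Cy3 fluorescence images of library hairpins, with annealed Cy3 and quencher oligos, on a sequenced MiSeq flow cell in 50 mM Na-HEPES pH 8.0, 25 mM NaCl, taken in 2.5 °C steps up to 60 °C, normalised to pre-quench Cy3 and to control constructs.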

[2] = folding enthalpy; higher = less favourable; fluorescence melt of hairpins on a sequencing array, two-state fit; conditions: sodium 0.088 M
Outline: as §1

GTGTACGGAAACGTACAC (((((((....)))))))
Tm [1]: 67.2 °C | folding enthalpy [2]: -33.6 kcal/mol

GCGTTCCGAAAGGATCGC (((.(((....))).)))
Tm [1]: 61.6 °C | folding enthalpy [2]: -35.4 kcal/mol

GTGGAGGGAAACCTTCGC (.(.(((....))).).)
Tm [1]: 34.1 °C | folding enthalpy [2]: -26.7 kcal/mol

GCGGAGCGAAAGCTTAGC ((..(((....)))..))
Tm [1]: 52.3 °C | folding enthalpy [2]: -14.1 kcal/mol

GACAGTGGAAACACCGTC (((.(((....))).)))
Tm [1]: 39.6 °C | folding enthalpy [2]: -24.8 kcal/mol

GATCGTTAAACGATC ((((((...))))))
Tm [1]: 53.2 °C | folding enthalpy [2]: -34.6 kcal/mol

GACTCCGAAAGGAGAGTC ((((((....)))..)))
Tm [1]: 43 °C | folding enthalpy [2]: -12.9 kcal/mol

GCTTAGCGAAAGCAAAGC ((((.((....)).))))
Tm [1]: 59.8 °C | folding enthalpy [2]: -23.6 kcal/mol

GGGCCACGAAAGTGTCCC (((.(((....))).)))
Tm [1]: 57.3 °C | folding enthalpy [2]: -45.3 kcal/mol

GATCCCATGGGGATC ((((((...))))))
Tm [1]: 65.8 °C | folding enthalpy [2]: -33.2 kcal/mol

GCAATGGGAAACCATCAC (..((((....))))..)
Tm [1]: 22.8 °C | folding enthalpy [2]: -10.7 kcal/mol

GTTCTGACGAAAGTCAAC (((..(((....))))))
Tm [1]: 25.2 °C | folding enthalpy [2]: -8.85 kcal/mol

GGGGCGGGAAACCGCTCC ((.((((....)))).))
Tm [1]: 66.9 °C | folding enthalpy [2]: -19.8 kcal/mol

GCTACCGAAAGGTTAAGC ((((((....)))..)))
Tm [1]: 39.4 °C | folding enthalpy [2]: -19.6 kcal/mol

GCTCAGCGAAAGCTAGGC ((..(((....)))..))
Tm [1]: 44.5 °C | folding enthalpy [2]: -15.5 kcal/mol

GGATCGGGAAACCGGTCC (((.(((....))).)))
Tm [1]: 56.1 °C | folding enthalpy [2]: -50.4 kcal/mol

GGAGAGAAATCTCC (((((....)))))
Tm [1]: 45.1 °C | folding enthalpy [2]: -18.4 kcal/mol

GCGCTTCGAAAGAACCGC (((.(((....))).)))
Tm [1]: 46.4 °C | folding enthalpy [2]: -31.7 kcal/mol

GAAGGCCGAAAGGCTTTC (((.(((....))).)))
Tm [1]: 54.2 °C | folding enthalpy [2]: -20.6 kcal/mol

GGTTACCGAAAGGTCACC (((.(((....))).)))
Tm [1]: 49.1 °C | folding enthalpy [2]: -27.7 kcal/mol

AAGGGGAAACCCTT (((((....)))))
Tm [1]: 46 °C | folding enthalpy [2]: -13.8 kcal/mol

GCAGCCGGAAACAGCTGC (((((.(....).)))))
Tm [1]: 55.7 °C | folding enthalpy [2]: -40.9 kcal/mol

GTTGATACGAAAGTAAAC (((..(((....))))))
Tm [1]: 25.8 °C | folding enthalpy [2]: -8.92 kcal/mol

GCTACCGAAAGGTACAGC ((((((....)))..)))
Tm [1]: 42.5 °C | folding enthalpy [2]: -13.6 kcal/mol

GATCTGAGTCCAGATC ((((((....))))))
Tm [1]: 46.7 °C | folding enthalpy [2]: -30 kcal/mol

GCTAAGCGAAAGCTAAGC (((.(((....))).)))
Tm [1]: 51.5 °C | folding enthalpy [2]: -41.1 kcal/mol

GCAACGCGAAAGCGTGC (((.(((....))))))
Tm [1]: 69.1 °C | folding enthalpy [2]: -14.2 kcal/mol

GGTGGGACGAAAGTCACC (((..(((....))))))
Tm [1]: 47 °C | folding enthalpy [2]: -14.4 kcal/mol

ACATAGAAATATGT (((((....)))))
Tm [1]: 24.6 °C | folding enthalpy [2]: -7.88 kcal/mol

GTCAGACGAAAGTCGGAC (((.(((....))).)))
Tm [1]: 63.1 °C | folding enthalpy [2]: -35.5 kcal/mol

GCCGATGGAAACACCGGC ((((.((....)).))))
Tm [1]: 52.4 °C | folding enthalpy [2]: -42.9 kcal/mol

GGCTTGGGAAACCAAACC ((.((((....)))).))
Tm [1]: 41 °C | folding enthalpy [2]: -27.8 kcal/mol

GGCAGCCCGAAAGGGGCC (((..(((....))))))
Tm [1]: 50.7 °C | folding enthalpy [2]: -13.3 kcal/mol

GTGTTGACGAAAGTCCAC (((..(((....))))))
Tm [1]: 41.6 °C | folding enthalpy [2]: -19.6 kcal/mol

GGGTATGGAAACATACTC (.(((((....))))).)
Tm [1]: 44.8 °C | folding enthalpy [2]: -23 kcal/mol

GTACTTGGAAACGAGTAC (((((.(....).)))))
Tm [1]: 44.2 °C | folding enthalpy [2]: -33.6 kcal/mol

GCCCAGGGAAACCCGGAC (.((.((....)).)).)
Tm [1]: 28.6 °C | folding enthalpy [2]: -4.63 kcal/mol

GCGCACGGAAACACGCGC ((((..(....)..))))
Tm [1]: 51.6 °C | folding enthalpy [2]: -32.9 kcal/mol

GCCTCTGGAAACAGAAGC ((.((((....)))).))
Tm [1]: 35.6 °C | folding enthalpy [2]: -24.2 kcal/mol

GAGACAGGAAACCGTCTC (((((.(....).)))))
Tm [1]: 46.3 °C | folding enthalpy [2]: -29.2 kcal/mol

GCGGCCGAAAGGCTTCGC ((((((....)))..)))
Tm [1]: 53.5 °C | folding enthalpy [2]: -17.1 kcal/mol

GTTGTTGGAAACAACAGC (.(((((....))))).)
Tm [1]: 52.8 °C | folding enthalpy [2]: -13.2 kcal/mol

GCGCACCCGAAAGGGCGC (((..(((....))))))
Tm [1]: 67 °C | folding enthalpy [2]: -20.5 kcal/mol

CGCGGAAAAACAACAACAACCGCG ((....................))
Tm [1]: 37.3 °C | folding enthalpy [2]: -29.6 kcal/mol

GGACCGGGAAACCAGTCC ((((.((....)).))))
Tm [1]: 47.3 °C | folding enthalpy [2]: -23.4 kcal/mol

GATCGTATTACGATC ((((((...))))))
Tm [1]: 57 °C | folding enthalpy [2]: -36.1 kcal/mol

GCCAAAGAAATTTGGC ((((((....))))))
Tm [1]: 54 °C | folding enthalpy [2]: -34.6 kcal/mol

GCGATTCCGAAAGGACGC (((..(((....))))))
Tm [1]: 46 °C | folding enthalpy [2]: -26.3 kcal/mol

GATATCCGAAAGGAAATC (((.(((....))).)))
Tm [1]: 37.1 °C | folding enthalpy [2]: -27.2 kcal/mol

AAGTCGAAAGACTT (((((....)))))
Tm [1]: 52.6 °C | folding enthalpy [2]: -18.3 kcal/mol

GCGCGAGGAAACTCGCAC (.(((((....))))).)
Tm [1]: 49.4 °C | folding enthalpy [2]: -11.4 kcal/mol

GGTGTGGGAAACCGCATC (.((.((....)).)).)
Tm [1]: 41.9 °C | folding enthalpy [2]: -23.7 kcal/mol

GCGCGCGAAAGCGCTCGC ((((((....)))..)))
Tm [1]: 59.4 °C | folding enthalpy [2]: -10.5 kcal/mol

GATGTTGGAAACAGCATC ((((.((....)).))))
Tm [1]: 45.5 °C | folding enthalpy [2]: -25 kcal/mol

GCCAGGCGAAAGCTTAGC ((.(.((....)).).))
Tm [1]: 32.3 °C | folding enthalpy [2]: -10.9 kcal/mol

GTCGAGGGAAACCTTGAC (((.(((....))).)))
Tm [1]: 48.7 °C | folding enthalpy [2]: -38.5 kcal/mol

GATCACGACGGTGATC ((((((....))))))
Tm [1]: 59.8 °C | folding enthalpy [2]: -37.8 kcal/mol

GAATGTGAAAACATTC ((((((....))))))
Tm [1]: 51.3 °C | folding enthalpy [2]: -35.2 kcal/mol

GCTTATGGAAACATAGGC ((.((((....)))).))
Tm [1]: 41.6 °C | folding enthalpy [2]: -32.8 kcal/mol

GCTACAGGAAACTGTAAC (.(((((....))))).)
Tm [1]: 30.3 °C | folding enthalpy [2]: -12.8 kcal/mol

GACTTCGGAAACGAAATC ((.((((....)))).))
Tm [1]: 31.9 °C | folding enthalpy [2]: -22.9 kcal/mol

GACTTACGAAAGTATGTC (((.(((....))).)))
Tm [1]: 47.8 °C | folding enthalpy [2]: -32.9 kcal/mol

GATCTGCATCCAGATC ((((((....))))))
Tm [1]: 46.7 °C | folding enthalpy [2]: -42 kcal/mol

GTTCATCGAAAGATAAC (((.(((....))))))
Tm [1]: 32.3 °C | folding enthalpy [2]: -12.4 kcal/mol

GGTGAGGGAAACCTCGTC (..((((....))))..)
Tm [1]: 33.2 °C | folding enthalpy [2]: -13.3 kcal/mol

GACCACGAAAGTGCTGTC ((((((....)))..)))
Tm [1]: 34 °C | folding enthalpy [2]: -17.2 kcal/mol

GCGAACAGTCGC ((((....))))
Tm [1]: 42.1 °C | folding enthalpy [2]: -16.4 kcal/mol

CGGCCGGAAACGGAGCCG ((((((....)))..)))
Tm [1]: 54.6 °C | folding enthalpy [2]: -34.7 kcal/mol

GCTCTGCGAAAGCGGGGC ((.(.((....)).).))
Tm [1]: 63.4 °C | folding enthalpy [2]: -27.6 kcal/mol

GGGGCCGAAAGGCCGCCC ((((((....)))..)))
Tm [1]: 56.9 °C | folding enthalpy [2]: -9.69 kcal/mol

GATCCTAGCAGGATC ((((((...))))))
Tm [1]: 55.9 °C | folding enthalpy [2]: -37 kcal/mol

GTTCGTGGAAACACAAAC (((.(((....))).)))
Tm [1]: 34 °C | folding enthalpy [2]: -22.1 kcal/mol

CGGCCGGAAACGGCCCG ((((((....))).)))
Tm [1]: 58.5 °C | folding enthalpy [2]: -7.26 kcal/mol

GATCGGCCGCCCGATC ((((((....))))))
Tm [1]: 60.5 °C | folding enthalpy [2]: -40.4 kcal/mol

GATCAGTCCGCTGATC ((((((....))))))
Tm [1]: 53.1 °C | folding enthalpy [2]: -53.2 kcal/mol

GTGCCCGCGAAAGCGCAC (((..(((....))))))
Tm [1]: 45.5 °C | folding enthalpy [2]: -13.5 kcal/mol

GCTCCAGAAATGGAGC ((((((....))))))
Tm [1]: 65.8 °C | folding enthalpy [2]: -32 kcal/mol

GATCCATGAATGGATC ((((((....))))))
Tm [1]: 53.3 °C | folding enthalpy [2]: -45.1 kcal/mol

GTGTTTGGAAACGAACAC (((((.(....).)))))
Tm [1]: 49.5 °C | folding enthalpy [2]: -35.8 kcal/mol

GCGACGCGAAAGCATTGC ((.(.((....)).).))
Tm [1]: 40.5 °C | folding enthalpy [2]: -19.2 kcal/mol

GCGTAGGGAAACCCACGC ((((.((....)).))))
Tm [1]: 54.3 °C | folding enthalpy [2]: -37.3 kcal/mol

GCAGACGAAAGTCGGTGC ((((((....)))..)))
Tm [1]: 50.2 °C | folding enthalpy [2]: -19.3 kcal/mol

TTTCAGAAATGAAA (((((....)))))
Tm [1]: 18 °C | folding enthalpy [2]: -5.49 kcal/mol

CGGACCGGAAACGGACCG (((.(((....))).)))
Tm [1]: 58.6 °C | folding enthalpy [2]: -41.5 kcal/mol

GGGTCTACGAAAGTACCC (((..(((....))))))
Tm [1]: 40.1 °C | folding enthalpy [2]: -22.5 kcal/mol

GGTGCAGGAAACTACACC ((((.((....)).))))
Tm [1]: 43.4 °C | folding enthalpy [2]: -32.1 kcal/mol

GATCCCTAGAGGGATC ((((((....))))))
Tm [1]: 59 °C | folding enthalpy [2]: -40.2 kcal/mol

GGTGCGGCGAAAGCCACC (((..(((....))))))
Tm [1]: 48.2 °C | folding enthalpy [2]: -14 kcal/mol

GCCTTCTCGAAAGAGGGC (((..(((....))))))
Tm [1]: 44.3 °C | folding enthalpy [2]: -23.8 kcal/mol

GAGTCCGAAAGGAGACTC ((((((....)))..)))
Tm [1]: 44.9 °C | folding enthalpy [2]: -21.9 kcal/mol

GTATCGCGAAAGCGGTAC (((.(((....))).)))
Tm [1]: 56.5 °C | folding enthalpy [2]: -29.2 kcal/mol

GCAGGCCGAAAGGCTTGC (((.(((....))).)))
Tm [1]: 69.1 °C | folding enthalpy [2]: -29.2 kcal/mol
